According to ChEMBL document CHEMBL1157704, “Potent activity against K562 cells by polyamide-seco-CBI conjugates targeting histone H4 genes” (Bioorg Med Chem, 2010):

Assays:
Assay type in all cases: functional
K562 [1] = assay: Effect on CLGN gene expression in human K562 cells assessed as change in mRNA transcript expression at 10 nM after 48 hrs by DNA microarray analysis relative to control
How it was run: (§1)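 Transcripts were profiled on Affymetrix GeneChip Human Gene 1.0 ST arrays in K562 cells treated at 10 nM. Treated cells were collected at 6, 12, 24 and 48 h; untreated controls were collected at 48 h. Transcripts changed at least twofold versus control were scored.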

K562 [2] = assay: Effect on RP11-195B gene expression in human K562 cells assessed as change in mRNA transcript expression at 10 nM after 48 hrs by DNA microarray analysis relative to control
How it was run: (§2)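 K562 CML cells (b3a2 Bcr-Abl) in standard ATCC-recommended culture, exposed once to 10 nM conjugate and harvested at 48 h. Untreated controls were also collected at 48 h. Transcripts were profiled on Human Gene 1.0 ST whole-genome oligonucleotide arrays, and each treated level was expressed relative to the untreated control, with a cutoff of at least twofold change.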

K562 [3] = assay: Effect on PLA2G6 gene expression in human K562 cells assessed as change in mRNA transcript expression at 10 nM after 48 hrs by DNA microarray analysis relative to control; how it was run: as §2
K562 [4] = assay: Effect on ITGB3 gene expression in human K562 cells assessed as change in mRNA transcript expression at 10 nM after 48 hrs by DNA microarray analysis relative to control; how it was run: as §2
K562 [5] = assay: Effect on ITGA2B gene expression in human K562 cells assessed as change in mRNA transcript expression at 10 nM after 48 hrs by DNA microarray analysis relative to control; how it was run: as §2
K562 [6] = assay: Effect on SLFN14 gene expression in human K562 cells assessed as change in mRNA transcript expression at 10 nM after 48 hrs by DNA microarray analysis relative to control; how it was run: as §2
K562 [7] = assay: Effect on TMEM126A gene expression in human K562 cells assessed as change in mRNA transcript expression at 10 nM after 48 hrs by DNA microarray analysis relative to control
How it was run: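 K562 CML cells (b3a2 Bcr-Abl) kept under standard culture conditions were exposed to 10 nM conjugate and harvested at 6, 12, 24 and 48 h. Untreated controls were harvested at 48 h. Whole-transcript oligonucleotide microarray profiling was done, and changes of at least twofold versus control were scored.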

K562 [8] = assay: Effect on HIST1H2BL gene expression in human K562 cells assessed as change in mRNA transcript expression at 10 nM after 48 hrs by DNA microarray analysis relative to control; how it was run: as §1

Measured: fold change (FC)

CC(=O)Nc1cn(C)c(C(=O)Nc2cn(C)c(C(=O)NCCC(=O)Nc3cn(C)c(C(=O)NCCCC(=O)Nc4cc(C(=O)Nc5cn(C)c(C(=O)Nc6ccc7[nH]c(C(=O)N8CC(CCl)c9c8cc(O)c8ccccc98)cc7c6)n5)n(C)c4)n3)n2)n1 (stereo not drawn)
>=2: all assays above
